Measured values published in ChEMBL document CHEMBL3102766, “Thiodiketopiperazines from the marine-derived fungus Phoma sp. OUCMDZ-1847” (J Nat Prod, 2014).
The source made the active and inactive calls. The rule behind the calls is not given here.

Experiments:
Format in all cases: functional, cell-based
MGC-803 = assay: Cytotoxicity against human MGC803 cells after 24 hrs by SRB assay; conditions: for IC50: MGC-803, 24 h
Summary of the method: (§1)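 Cytotoxicity against the tumor cell lines was read out by the SRB method, with adriamycin run as the positive control.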

K562 = assay: Cytotoxicity against human K562 cells after 72 hrs by MTT assay; conditions: for IC50: K562, 72 h
A549 = assay: Cytotoxicity against human A549 cells after 24 hrs by SRB assay; conditions: for IC50: A549, 24 h; summary of the method: as §1
HCT-116 = assay: Cytotoxicity against human HCT116 cells after 72 hrs by MTT assay; conditions: for IC50: HCT-116, 72 h
HL-60 = assay: Cytotoxicity against human HL60 cells after 72 hrs by MTT assay; conditions: for IC50: HL-60, 72 h

Row | Structure (SMILES) | IC50 (MGC-803) | IC50 (K562) | IC50 (A549) | IC50 (HCT-116) | IC50 (HL-60) | Activity (MGC-803) | Activity (K562) | Activity (A549) | Activity (HCT-116) | Activity (HL-60)
1 | CS[C@@]12C[C@@H]3C(=O)C=C[C@H](O)[C@H]3N1C(=O)[C@]1(SC)C[C@@H]3C(=O)C=C[C@H](O)[C@H]3N1C2=O | 4.2 µM | > 10 µM | > 10 µM | 4 µM | 3.5 µM | – | – | – | – | –
2 | COc1cccc2c1C(=O)c1c(O)c3c(c(O)c1C2=O)C[C@@](O)(C(=O)CO)C[C@@H]3O[C@H]1C[C@H](N)[C@H](O)[C@H](C)O1 [DOXORUBICIN] | 0.17 µM | – | 0.16 µM | – | – | – | – | – | – | –
3 | O=C1C=C[C@H](O)[C@@H]2[C@@H]1C[C@@]13SS[C@]4(C[C@H]5C(=O)C[C@H](O)[C@H](O)[C@H]5N4C1=O)C(=O)N23 | 3.4 µM | > 10 µM | > 10 µM | 7.1 µM | 3.5 µM | – | – | – | – | –
4 | CS[C@@]1(Cc2ccccc2)NC(=O)[C@]2(SC)CC3=CC=C[C@H](O)[C@H]3N2C1=O | 8.5 µM | > 10 µM | > 10 µM | > 10 µM | > 10 µM | – | – | – | – | –
5 | O=C1C[C@H]2SS[C@@]34C[C@@H]1[C@@H]([C@H]2O)N3C(=O)[C@@]12C[C@H]3C(=O)C[C@@H](S1)[C@H](O)[C@H]3N2C4=O | – | – | – | – | – | inactive | inactive | inactive | inactive | inactive
6 | O=C1C[C@@H]2S[C@@]34C[C@@H]1[C@@H]([C@H]2O)N3C(=O)[C@@]12C[C@H]3C(=O)C[C@H](S1)[C@H](O)[C@H]3N2C4=O | – | – | – | – | – | inactive | inactive | inactive | inactive | inactive
7 | O=C1C[C@@H]2SS[C@@]34C[C@@H]1[C@@H]([C@H]2O)N3C(=O)[C@@]12C[C@H]3C(=O)[C@H](S1)[C@H](O)[C@H](O)[C@H]3N2C4=O | – | – | – | – | – | inactive | inactive | inactive | inactive | inactive
8 | O=C1C[C@@H]2SS[C@@]34C[C@@H]1[C@@H]([C@H]2O)N3C(=O)[C@@]12C[C@H]3C(=O)C[C@H](SS1)[C@H](O)[C@H]3N2C4=O | – | – | – | – | – | inactive | inactive | inactive | inactive | inactive
9 | O=C1C=C[C@H](O)[C@@H]2[C@@H]1C[C@@]13SS[C@]4(C[C@@H]5C(=O)C=C[C@H](O)[C@H]5N4C1=O)C(=O)N23 [EPICORAZINE A] | 2.7 µM | 1.5 µM | 2.3 µM | 0.33 µM | 0.05 µM | – | – | – | – | –
10 | O=C1N2[C@H]3[C@H](C[C@]24SS[C@]12C[C@H]1[C@@H]([C@@H](O)CC[C@@H]1O)N2C4=O)[C@@H](O)CC[C@@H]3O | – | – | – | – | – | inactive | inactive | inactive | inactive | inactive
11 | O=C1C[C@H]2S[C@@]34C[C@@H]1[C@@H]([C@H]2O)N3C(=O)[C@@]12C[C@H]3C(=O)[C@@H](S1)[C@H](O)[C@H](O)[C@H]3N2C4=O | – | – | – | – | – | inactive | inactive | inactive | inactive | inactive
12 | O=C1C[C@H](O)[C@H](O)[C@@H]2[C@H]1C[C@@]13SS[C@]4(C[C@H]5C(=O)C[C@H](O)[C@H](O)[C@H]5N4C1=O)C(=O)N23 | – | – | – | – | – | inactive | inactive | inactive | inactive | inactive
13 | CS[C@@]12CC3=CC=C[C@H](O)[C@H]3N1C(=O)/C(=C/c1ccccc1)NC2=O | – | – | – | – | – | inactive | inactive | inactive | inactive | inactive
14 | O=C1C=C[C@H](O)[C@@H]2[C@@H]1C[C@@]13SS[C@]4(C[C@H]5C(=O)C=C[C@H](O)[C@H]5N4C1=O)C(=O)N23 | 5.2 µM | 4.6 µM | > 10 µM | > 10 µM | 1.6 µM | – | – | – | – | –
